Reference: PMC9575670 (Journal of Medicinal Chemistry, 2022)
pIC50: −log10 of the molar value.

Assays:
[1] = tested on: normal CCD-18Co cell line; assay: MTT in vitro antiproliferation assay, CCD-18Co; assay type: cell-based; settings: Homo sapiens, 24 h, read-out: IC50 ± SD CCD-18Co
[2] = tested on: colon cancer (HCT 116) cell line; assay: MTT in vitro antiproliferation assay, HCT 116; assay type: cell-based; settings: Homo sapiens, HCT-116, 24 h, read-out: IC50 ± SD HCT 116
[3] = tested on: pancreatic cancer (ASPC-1) cell line; assay: MTT in vitro antiproliferation assay, ASPC-1; assay type: cell-based; settings: Homo sapiens, ASPC1, 24 h, read-out: IC50 ± SD ASPC-1
[4] = tested on: lung cancer (A549) cell line; assay: MTT in vitro antiproliferation assay, A549; assay type: cell-based, human; settings: for pIC50: Homo sapiens, A549, 24 h, read-out: IC50 ± SD A549; for selectivity index (SI), cancer cells (A549) over normal cells (MRC-5): IC50 MRC-5 / IC50 A549
[5] = tested on: breast cancer (MCF-7) cell line; assay: MTT in vitro antiproliferation assay, MCF-7; assay type: cell-based; settings: Homo sapiens, MCF7, 24 h, read-out: IC50 ± SD MCF-7
[6] = tested on: A549 cells; assay: Cell cycle analysis by flow cytometry; assay type: cell-based, human; settings: A549, up to 1.0 μM, 24 h, compared to vehicle
[7] = tested on: tubulin; assay: In vitro tubulin polymerization assay; assay type: biochemical; settings: 20 μM, compared to vehicle control
[8] = tested on: MCF-7 cells; assay: Cell cycle analysis by flow cytometry; assay type: cell-based, human; settings: MCF-7, up to 1.0 μM, 24 h, compared to vehicle
[9] = tested on: lung normal (MRC-5) cell line; assay: MTT in vitro antiproliferation assay, MRC-5; assay type: cell-based; settings: Homo sapiens, MRC5, 24 h, read-out: IC50 ± SD MRC-5
[10] = tested on: lung normal IMR-90 cell line; assay: MTT in vitro antiproliferation assay, IMR-90; assay type: cell-based; settings: Homo sapiens, IMR-90, 24 h, read-out: IC50 ± SD IMR-90
[11] = tested on: cancer cell lines (ASPC-1, A549, MCF-7, HCT 116); assay: MTT in vitro antiproliferation assay, cancer cell line panel; assay type: cell-based, human; settings: for pIC50: Homo sapiens, 24 h, read-out: IC50 values in cancer cell lines (range); for selectivity index (SI) / cancer cell selectivity over normal cells (MRC-5), range: range over cancer cell lines vs MRC-5
[12] = tested on: 4T1 cells tumor; assay: In vivo antitumor activity, 4T1 xenograft model, 11 day study; set-up: species or system BALB/c mice; settings: G4 DOX: 2 mg/kg IP once in 3 days
Method in brief: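 BALB/c mice received 4T1 cells (1 × 10^5/mouse) subcutaneously into the left mammary fat pad. Caliper volume = length × width²/2. At about 50 mm³, mice were allocated to four groups, unrandomized and unblinded. All dosing was IP: 0.9% saline vehicle; test compound 0.711 or 1.422 mg/kg (days 1–3) then 14.22 or 28.44 mg/kg (days 4–11); doxorubicin 2 mg/kg every 3 days. Tumours were excised on day 12 and volume and mass measured; one-way ANOVA.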

Row | pIC50 [2] | pIC50 [3] | pIC50 [4] | pIC50 [5] | pIC50 [11] | Compound | pIC50 [1] | selectivity index (SI), cancer cells (A549) over normal cells (MRC-5) [4] | accumulation of cells in the G2/M phase [6] | effect on tubulin polymerization [7] | accumulation of cells in the G2/M phase [8] | pIC50 [9] | pIC50 [10] | times lower activity than the CLC and NOZ ([11]; IC50 comparison) | selectivity index (SI) / cancer cell selectivity over normal cells (MRC-5), range [11] | average tumor mass reduction at the endpoint [12] [%] | average tumor volume reduction at the endpoint compared to G1 [12] [%]
1 | 4.28 | 4.25 | 4.14 | 4.23 | 4.14 to 4.28 | CCCSc1ccc2nc(NC(=O)OC)[nH]c2c1 [Al, albendazole] | 3.92 | 1.32 | slight accumulation of cells in the G2/M phase | inhibition of tubulin polymerization | slight accumulation of cells in the G2/M phase | 4.02 | 3.55 | 7–10 |  |  | 
2 | 3.81 | 3.74 | 3.86 | 3.88 | 3.74 to 3.88 | CCCSc1ccc2[nH]c(N[C@H]3O[C@@H](CO)[C@H](O)[C@@H](O)[C@@H]3O)nc2c1 [Al–G, albendazole amine glucose conjugate] | 3.15 |  | slight accumulation of cells in the G2/M phase | inhibition of tubulin polymerization | slight accumulation of cells in the G2/M phase | 3.05 | < 3.00 |  | five to seven times |  | 
3 | 5.17 | 4.98 | 4.97 | 5.13 |  | COC(=O)Nc1nc2ccc(C(=O)c3cccs3)cc2[nH]1 [NOZ, nocodazole] |  | 1.2 |  | inhibited |  | 4.92 |  |  | 1.1–1.8 |  | 

Second part, the molecule before the results:

Row | Compound | pIC50 [2] | pIC50 [3] | pIC50 [4] | pIC50 [5] | pIC50 [11] | pIC50 [1] | selectivity index (SI), cancer cells (A549) over normal cells (MRC-5) [4] | accumulation of cells in the G2/M phase [6] | effect on tubulin polymerization [7] | accumulation of cells in the G2/M phase [8] | pIC50 [9] | pIC50 [10] | times lower activity than the CLC and NOZ ([11]; IC50 comparison) | selectivity index (SI) / cancer cell selectivity over normal cells (MRC-5), range [11] | average tumor mass reduction at the endpoint [12] [%] | average tumor volume reduction at the endpoint compared to G1 [12] [%]
4 | CC(=O)O[C@H]1C(=O)[C@@]2(C)[C@H]([C@H](OC(=O)c3ccccc3)[C@]3(O)C[C@H](OC(=O)[C@H](O)[C@@H](NC(=O)c4ccccc4)c4ccccc4)C(C)=C1C3(C)C)[C@]1(OC(C)=O)CO[C@@H]1C[C@@H]2O [PCL, paclitaxel] |  |  |  |  |  |  |  |  | enhanced the tubulin polymerization |  |  |  |  |  |  | 
5 | COc1cccc2c1C(=O)c1c(O)c3c(c(O)c1C2=O)C[C@@](O)(C(=O)CO)C[C@@H]3O[C@H]1C[C@H](N)[C@H](O)[C@H](C)O1 [doxorubicin] |  |  |  |  |  |  |  |  |  |  |  |  |  |  | 14.5 | 29.4
